Experimental data from different studies.
Lines come from different studies, so protocols differ.
Target: Cytochrome P450 2D6 (CYP2D6, Homo sapiens, UniProt P10635)
Effect on: enzyme activity
Mode: inhibitor

Compound	technique	species	sample	time	pH	quantity	value
COc1ccc2cc3[n+](cc2c1OC)CCc1cc2c(cc1-3)OCO2	–	–	–	–	–	IC50	0.6 µM
Cc1cc(C)c2c(c1)[C@@H](N(Cc1cc(C(F)(F)F)cc(C(F)(F)F)c1)c1nnn(C)n1)CCCN2C[C@H]1CC[C@H](C(=O)O)CC1	–	human	liver microsomes	–	pH 7.4	Ki	2100 nM
CCOC(=O)C1CCN(C(=O)c2ccc(N(CC)Cc3cnc4nc(N)nc(N)c4n3)cc2)CC1	luciferase	–	–	–	–	IC50	51.3 µM
NS(=O)(=O)NCCNc1nonc1C(=NO)Nc1ccc(F)c(Br)c1	fluorescence	–	–	–	–	IC50	> 10 µM
Cc1cc2c(F)c(Oc3ncnn4cc(OC[C@@H](C)O)c(C)c34)ccc2[nH]1	fluorescence	–	–	15 min	–	IC50	34.7 µM
CCc1cc(/C(C)=N/OCc2ccc(C3CCCCC3)c(C(F)(F)F)c2)ccc1CN1CC(C(=O)O)C1	–	human	liver microsomes	20 min	–	IC50	> 1.1 µM
Nc1nc(N)c2nc(CNc3cccc4ccccc34)cnc2n1	luciferase	–	–	–	–	IC50	0.832 µM
C[C@@H](c1ccc2nccn2c1)n1nnc2ncc(-c3cnn(C)c3)nc21	–	human	liver microsomes	–	pH 7.4	IC50	24 µM
COc1ccn2c(Nc3ccccc3F)c(-c3ccncn3)nc2c1	–	–	–	–	–	IC50	2.3 µM
Nc1nc(N)c2nc(C(=O)NCc3ccccc3)cnc2n1	luciferase	–	–	–	–	IC50	0.204 µM
CC1=CC(=O)C(C(C)C)=CC1=O	fluorescence	–	–	–	pH 7.4	IC50	282 µM
Cc1coc([C@H]2C[C@H]3[C@@H](C)SC(N)=N[C@@]3(c3ccc(F)cc3F)CO2)n1	–	human	liver microsomes	–	pH 7.4	IC50	> 30 µM
